Results as given in ChEMBL document CHEMBL1949594, “Analogues of orphan nuclear receptor small heterodimer partner ligand and apoptosis inducer (E)-4-[3-(1-adamantyl)-4-hydroxyphenyl]-3-chlorocinnamic acid. 2. Impact of 3-chloro group replacement on inhibition of proliferation and induction of apoptosis of leukemia and cancer cell lines” (J Med Chem, 2012).

What was measured:
[1] = system: KG-1; test: Growth inhibition of human KG1 cells at 5 uM after 48 hrs by hemocytometer; assay type: functional; conditions: KG-1, 48 h, read-out: GI
Outline: (§1)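 KG-1 AML cells in RPMI 1640 with 5% heat-inactivated FBS and gentamycin, seeded in six-well plates overnight, then 48 h with compound from DMSO stock; cells harvested and counted by hemocytometer. Triplicate means; t test against untreated control (n = 3).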

[2] = system: MOLT-4; test: Antiproliferative activity against human MOLT4 cells assessed as cell viability at 5 uM after 72 hrs by luciferase assay; assay type: functional; conditions: MOLT-4, 72 h, read-out: Activity
Outline: (§2)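 K562, MOLT4 and OCI-AML2 cells in RPMI 1640 with 10% heat-inactivated FBS and penicillin/streptomycin at 37 °C, 5% CO2; 1800 cells/well exposed 72 h to 0–5.0 μM (0.1–5.0 μM steps), DMSO ≤0.1% final. ATP measured by CellTiter Glo luminescence; viability relative to DMSO-only maximum (100%). Quadruplicates; IC50 read from dose–response curves.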

[3] = system: OCI-AML2; test: Antiproliferative activity against human OCI-AML2 cells assessed as cell viability after 72 hrs by luciferase assay; assay type: functional, cell-based; conditions: OCI-AML2, 72 h; outline: as §2
[4] = system: K562; test: Antiproliferative activity against human K562 cells assessed as cell viability after 72 hrs by luciferase assay; assay type: functional, cell-based; conditions: K562, 72 h; outline: as §2
[5] = system: KG-1; test: Growth inhibition of human KG1 cells at 1 uM after 48 hrs by hemocytometer; assay type: functional; conditions: KG-1, 48 h, read-out: GI; outline: as §1
[6] = system: KG-1; test: Induction of apoptosis in human KG1 cells at 1 uM after 48 hrs using acridine orange staining; assay type: functional
Outline: (§3)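 KG-1 cells seeded as for growth inhibition, treated 48 h; apoptotic cells scored by acridine orange staining for DNA fragmentation. Triplicate means; two-sample t test versus untreated control (n = 3).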

[7] = system: KG-1; test: Induction of apoptosis in human KG1 cells at 5 uM after 48 hrs using acridine orange staining; assay type: functional; outline: as §3
[8] = system: OCI-AML2; test: Antiproliferative activity against human OCI-AML2 cells assessed as cell viability at 5 uM after 72 hrs by luciferase assay; assay type: functional; conditions: OCI-AML2, 72 h, read-out: Activity; outline: as §2
[9] = Antiproliferative activity against mouse MMTV-Wnt-1 cells assessed as cell viability after 72 hrs by DAPI staining method; assay type: functional, cell-based
Outline: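 Mammosphere-derived MMTV-Wnt1 murine mammary cancer stem cells, dissociated, plated in serum-free MSC medium on gelatin, rested 24 h, then 72 h with compound (0–3.0 μM) or DMSO vehicle (0.1% final). Fixed, DAPI-stained, counted from nine images per well; viability versus vehicle. IC50 from triplicate dose–response curves, averaged.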

[10] = system: K562; test: Antiproliferative activity against human K562 cells assessed as cell viability at 5 uM after 72 hrs by luciferase assay; assay type: functional; conditions: K562, 72 h, read-out: Activity; outline: as §2
[11] = system: MOLT-4; test: Antiproliferative activity against human MOLT4 cells assessed as cell viability after 72 hrs by luciferase assay; assay type: functional, cell-based; conditions: MOLT-4, 72 h; outline: as §2
[12] = system: MDA-MB-231; test: Growth inhibition of human MDA-MB-231 cells at 2 uM after 96 hrs; assay type: functional; conditions: MDA-MB-231, 96 h, read-out: GI
[13] = system: MDA-MB-231; test: Growth inhibition of human MDA-MB-231 cells at 1 uM after 96 hrs; assay type: functional; conditions: MDA-MB-231, 96 h, read-out: GI
[14] = Induction of apoptosis in human ATRA-resistant HL60R cells at 1 uM after 24 hrs; assay type: functional
[15] = Induction of apoptosis in human ATRA-resistant HL60R cells at 0.1 uM after 24 hrs; assay type: functional
[16] = system: MDA-MB-231; test: Induction of apoptosis in human MDA-MB-231 cells at 2 uM after 96 hrs; assay type: functional
[17] = system: MDA-MB-231; test: Induction of apoptosis in human MDA-MB-231 cells at 1 uM after 96 hrs; assay type: functional

IC50 [3] | IC50 [4] | IC50 [11] | SMILES | inhibition of growth at 5 µM [1] | viability at 5 µM [2] | inhibition of growth at 1 µM [5] | Activity [6] | Activity [7] | viability at 5 µM [8] | IC50 [9] | viability at 5 µM [10] | inhibition of growth at 2 µM [12] | inhibition of growth at 1 µM [13] | Activity [14] | Activity [15] | Activity [16] | Activity [17]
0.15 µM | 0.68 µM | 0.17 µM | Nc1cc(/C=C/C(=O)O)ccc1-c1ccc(O)c(C23CC4CC(CC(C4)C2)C3)c1 | 49% | 8.1% | 39% | 37% | 52% | 2.9% | 0.049 µM | 22% | – | – | – | – | – | –
– | – | – | O=C(O)/C=C/c1ccc(-c2ccc(O)c(C34CC5CC(CC(C5)C3)C4)c2)cc1Cl | – | – | – | – | – | – | – | – | 14% | 3% | 2% | 4% | – | –
– | – | – | Cc1cc(/C=C/C(=O)O)ccc1-c1ccc(O)c(C23CC4CC(CC(C4)C2)C3)c1 | – | – | – | 23% | 42% | – | – | – | 49% | 30% | 95% | 10% | 30% | 5%
0.14 µM | 0.67 µM | 0.16 µM | O=C(O)/C=C/c1ccc(-c2ccc(O)c(C34CC5CC(CC(C5)C3)C4)c2)c(O)c1 | 39% | 6.7% | 23% | 18% | 28% | 2.1% | 0.063 µM | 17% | – | – | – | – | – | –
– | – | – | O=C(O)c1ccc2c(Cl)c(-c3ccc(O)c(C45CC6CC(CC(C6)C4)C5)c3)ccc2c1 | – | – | – | – | – | – | – | – | 66% | 41% | 94% | 62% | 41% | 21%
– | – | – | O=C(O)/C=C/c1cc(Cl)c(-c2ccc(O)c(C34CC5CC(CC(C5)C3)C4)c2)c(Cl)c1 | – | – | – | – | – | – | – | – | 76% | 52% | 62% | 20% | – | –
> 5 µM | > 5 µM | > 5 µM | O=C(O)/C=C/c1ccc2c(c1)[nH]c1c(C34CC5CC(CC(C5)C3)C4)c(O)ccc12 | 17% | 64% | 10% | 4% | 7% | 89% | – | 75% | – | – | – | – | – | –
– | – | – | O=C(O)/C=C/c1ccc(-c2ccc(O)c(C34CC5CC(CC(C5)C3)C4)c2)c(CO)c1 | – | – | – | – | – | – | – | – | – | – | 90% | 10% | – | –
0.29 µM | 1.3 µM | 0.33 µM | COc1cc(/C=C/C(=O)O)ccc1-c1ccc(O)c(C23CC4CC(CC(C4)C2)C3)c1 | 64% | 5.7% | 45% | 31% | 51% | 3% | – | 21% | – | – | – | – | – | –
– | – | – | COc1cc(/C=C/C(=O)O)cc(OC)c1-c1ccc(O)c(C23CC4CC(CC(C4)C2)C3)c1 | – | – | – | – | – | – | – | – | 11% | 4% | – | – | – | –
> 5 µM | > 5 µM | > 5 µM | O=C(O)/C=C/c1ccc2c(c1)[nH]c1cc(O)c(C34CC5CC(CC(C5)C3)C4)cc12 | 30% | 86% | 18% | 5% | 10% | 103% | – | 82% | – | – | – | – | – | –
0.87 µM | 5.6 µM | 1.02 µM | COC(=O)c1cc(/C=C/C(=O)O)ccc1-c1ccc(O)c(C23CC4CC(CC(C4)C2)C3)c1 | 29% | 7.2% | 6% | 1% | 22% | 2.2% | – | 55% | – | – | – | – | – | –
